Measurements published in ChEMBL document CHEMBL1132156, “Synthesis and structure-activity relationships of potential anticancer agents: alkylcarbamates of 3-(9-acridinylamino)-5-hydroxymethylaniline” (J Med Chem, 1999).

Assays:
[1] = test system: HL-60; experiment: In vitro inhibition of human leukemic HL-60 cell growth in culture; type: functional, cell-based
Procedure, shortened: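 HL-60 cells were seeded at 5×10^4 cells/mL in RPMI 1640 with 10% heat-inactivated FBS, penicillin and streptomycin, at 37 °C in 5% CO2. Cells were exposed for 72 h to six or seven drug concentrations, run in duplicate. Viability was read by XTT-tetrazolium microculture absorbance, and IC50 was derived from median-effect plot analysis.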

[2] = test system: Mus musculus; experiment: […] anticancer activity against B6D2F-1 mice bearing Lewis Lung Carcinoma measured by the Average tumor vol after day 7 at an intraperitoneal dose of 6(mg/kg).; type: functional
Procedure, shortened: (§1)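 Male B6D2F1 mice (8 weeks old, 20–25 g) received 4×10^6 Lewis lung carcinoma cells sc on day -2. Dosing was ip, QDx5, starting on day 1. Groups were 4 control mice and 3 mice per dose. Tumor size and average body-weight change were evaluated on days 7, 10 and 14. Tumor volume is expressed as the treated/control ratio.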

[3] = test system: Mus musculus; experiment: […] anticancer activity against B6D2F-1 mice bearing Sarcoma 180 measured by the average weight change(g) after day 7 at an intraperitoneal dose of 5(mg/kg).; type: functional
Procedure, shortened: (§2)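 Male B6D2F1 mice (8 weeks old, 20–25 g) were inoculated sc with 3×10^6 Sarcoma 180 cells on day 0. Dosing was ip, QDx5, starting on day 1. Groups were 4 control mice and 2 mice per dose. Average body weight change (g) and treated/control tumor volume were evaluated on days 7, 10 and 14.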

[4] = test system: Mus musculus; experiment: […] anticancer activity against B6D2F-1 mice bearing P388 leukemia measured by the average weight change(g) after day 11 at an intravenous dose of 10(mg/kg).; type: functional
Procedure, shortened: (§3)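 Male B6D2F1 mice (8 weeks old, 20–25 g) were implanted iv on day 0 with P388/0 ascites cells (0.2 mL; ascites:saline 1.10), which grew in the liver. Drug was given iv via the tail vein, Q2Dx5, on days 1, 3, 5, 7 and 9. Groups had 4–5 mice. Day 1 value is mean body weight; later days are weight change.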

[5] = test system: Mus musculus; experiment: […] anticancer activity against B6D2F-1 mice bearing P388 leukemia measured by the Average tumor vol after day 14 at an intravenous dose of 3(mg/kg).; type: functional
[6] = test system: Mus musculus; experiment: […] anticancer activity against B6D2F-1 mice bearing Lewis Lung Carcinoma measured by the Average tumor vol after day 10 at an intraperitoneal dose of 6(mg/kg).; type: functional; procedure, shortened: as §1
[7] = test system: Mus musculus; experiment: […] anticancer activity against B6D2F-1 mice bearing P388 leukemia measured by the Average tumor vol after day 11 at an intravenous dose of 7(mg/kg).; type: functional
[8] = test system: Mus musculus; experiment: […] anticancer activity against B6D2F-1 mice bearing Sarcoma 180 measured by the average weight change(g) after day 14 at an intraperitoneal dose of 5(mg/kg).
[9] = test system: Mus musculus; experiment: […] anticancer activity against B6D2F-1 mice bearing P388 leukemia measured by the average weight change(g) after day 7 at an intravenous dose of 15(mg/kg).; type: functional; procedure, shortened: as §3
[10] = test system: Mus musculus; experiment: […] anticancer activity against B6D2F-1 mice bearing P388 leukemia measured by the average survival time(day+/-SD) at an intravenous dose of 10(mg/kg)..; type: functional
Procedure, shortened: (§4)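 Male B6D2F1 mice, 8 weeks old, 20–25 g. P388/0 ascites cells (0.2 mL, ascites:saline 1.10) were implanted iv on day 0, and the tumor grew in the liver. Drug was given iv by tail vein on days 1, 3, 5, 7 and 9 (Q2Dx5), with 4–5 mice per group. Survival time was scored as 8 a.m. (0.0), 1 p.m. (0.25) or 5 p.m. (0.5) deaths. %ILS was averaged against untreated controls, and toxic deaths were counted.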

[11] = test system: Mus musculus; experiment: […] anticancer activity against B6D2F-1 mice bearing Lewis Lung Carcinoma measured by the average weight change(g) after day 10 at an intraperitoneal dose of 6(mg/kg).; type: functional; procedure, shortened: as §1
[12] = test system: Mus musculus; experiment: […] anticancer activity against B6D2F-1 mice bearing Lewis Lung Carcinoma measured by the Average tumor vol after day 10 at an intraperitoneal dose of 3(mg/kg).; type: functional; procedure, shortened: as §1
[13] = test system: Mus musculus; experiment: […] anticancer activity against B6D2F-1 mice bearing P388 leukemia measured by the Average tumor vol after day 10 at an intravenous dose of 7(mg/kg).; type: functional
[14] = test system: Mus musculus; experiment: […] anticancer activity against B6D2F-1 mice bearing P388 leukemia measured by the increase in lifespan(%) at an intravenous dose of 10(mg/kg)..; type: functional; procedure, shortened: as §4
[15] = test system: Mus musculus; experiment: […] anticancer activity against B6D2F-1 mice bearing P388 leukemia measured by the Average tumor vol after day 10 at an intravenous dose of 3(mg/kg).; type: functional
[16] = test system: Mus musculus; experiment: […] anticancer activity against B6D2F-1 mice bearing Sarcoma 180 measured by the average weight change(g) after day 10 at an intraperitoneal dose of 5(mg/kg).; type: functional; procedure, shortened: as §2
[17] = test system: Mus musculus; experiment: […] anticancer activity against B6D2F-1 mice bearing P388 leukemia measured by the Average survival time(day+/-SD) at an intravenous dose of 15(mg/kg).; type: functional; procedure, shortened: as §4
[18] = test system: Mus musculus; experiment: […] anticancer activity against 5 B6D2F-1 mice bearing P388 leukemia measured by the toxicity death at an intravenous dose of 10(mg/kg)..; type: organism-based; conditions: in vivo; procedure, shortened: as §4
[19] = test system: Mus musculus; experiment: […] anticancer activity against B6D2F-1 mice bearing Lewis Lung Carcinoma measured by the Average tumor vol after day 14 at an intraperitoneal dose of 6(mg/kg).; type: functional; procedure, shortened: as §1
[20] = test system: Mus musculus; experiment: […] anticancer activity against B6D2F-1 mice bearing Sarcoma 180 measured by the Average tumor vol after day 7 at an intravenous dose of 3(mg/kg).
[21] = test system: Mus musculus; experiment: […] anticancer activity against B6D2F-1 mice bearing Sarcoma 180 measured by the average weight change(g) after day 14 at an intraperitoneal dose of 7(mg/kg).; type: functional; procedure, shortened: as §2
[22] = test system: Mus musculus; experiment: […] anticancer activity against B6D2F-1 mice bearing P388 leukemia measured by the Average tumor vol after day 10 at an intravenous dose of 5(mg/kg).; type: functional
[23] = test system: Mus musculus; experiment: […] anticancer activity against B6D2F-1 mice bearing Sarcoma 180 measured by the Average tumor vol after day 7 at an intravenous dose of 5(mg/kg).
[24] = test system: Mus musculus; experiment: […] anticancer activity against 5 B6D2F-1 mice bearing P388 leukemia measured by the toxicity death at an intravenous dose of 15(mg/kg).; type: organism-based; conditions: in vivo; procedure, shortened: as §4
[25] = test system: Mus musculus; experiment: […] anticancer activity against B6D2F-1 mice bearing Sarcoma 180 measured by the average weight change(g) after day 10 at an intraperitoneal dose of 7(mg/kg).; type: functional; procedure, shortened: as §2
[26] = test system: Mus musculus; experiment: […] anticancer activity against B6D2F-1 mice bearing Sarcoma 180 measured by the average weight change(g) after day 7 at an intraperitoneal dose of 7(mg/kg).; type: functional; procedure, shortened: as §2
[27] = test system: Mus musculus; experiment: […] anticancer activity against B6D2F-1 mice bearing Lewis Lung Carcinoma measured by the average weight change(g) after day 14 at an intraperitoneal dose of 3(mg/kg).; type: functional; procedure, shortened: as §1
[28] = test system: Mus musculus; experiment: […] anticancer activity against B6D2F-1 mice bearing P388 leukemia measured by the average weight change(g) after day 7 at an intravenous dose of 10(mg/kg).; type: functional; procedure, shortened: as §3

Question: For CCOC(=O)Nc1cc(CO)cc(Nc2c3ccccc3nc3ccccc23)c1, which IC50 [1] is on record?
Answer: Its IC50 is 4.4 nM.

Question: What about the Average tumor volume [2] of the same molecule?
Answer: The Average tumor volume was 0.44.

Question: And the Average weight change [3]?
Answer: The Average weight change was -2.6 g.

Question: What about the Average weight change [4] of the same molecule?
Answer: Its Average weight change is -0.1 g.

Question: What about the Average tumor volume [5] of the same molecule?
Answer: Its Average tumor volume is 0.74.

Question: And the Average tumor volume [6]?
Answer: Its Average tumor volume is 0.37.

Question: What about the Average tumor volume [7] of the same molecule?
Answer: The Average tumor volume was under 0.01.

Question: What about the Average weight change [8] of the same molecule?
Answer: The Average weight change was 1.2 g.

Question: And the Average weight change [9]?
Answer: The Average weight change was -1.6 g.

Question: And the Average survival [10]?
Answer: The Average survival was 18.4 days.

Question: What about the Average weight change [11] of the same molecule?
Answer: Its Average weight change is -2.6 g.

Question: And the Average tumor volume [12]?
Answer: The Average tumor volume was 0.63.

Question: What about the Average tumor volume [13] of the same molecule?
Answer: The Average tumor volume was under 0.01.

Question: What about the Increase in life-span [14] of the same molecule?
Answer: Its Increase in life-span is 188%.

Question: What about the Average tumor volume [15] of the same molecule?
Answer: Its Average tumor volume is 1.21.

Question: And the Average weight change [16]?
Answer: The Average weight change was 1 g.

Question: And the Average survival [17]?
Answer: Its Average survival is 13.2 days.

Question: And the Toxicity related death [18]?
Answer: Its Toxicity related death is 0.

Question: And the Average tumor volume [19]?
Answer: Its Average tumor volume is 0.52.

Question: What about the Average tumor volume [20] of the same molecule?
Answer: The Average tumor volume was 1.24.

Question: What about the Average weight change [21] of the same molecule?
Answer: Its Average weight change is -0.4 g.

Question: And the Average tumor volume [22]?
Answer: The Average tumor volume was 0.63.

Question: And the Average tumor volume [23]?
Answer: The Average tumor volume was 0.06.

Question: And the Toxicity related death [24]?
Answer: The Toxicity related death was 4.

Question: What about the Average weight change [25] of the same molecule?
Answer: The Average weight change was -0.1 g.

Question: And the Average weight change [26]?
Answer: Its Average weight change is -3.4 g.

Question: And the Average weight change [27]?
Answer: Its Average weight change is -0.8 g.

Question: What about the Average weight change [28] of the same molecule?
Answer: The Average weight change was -0.2 g.
